Laboratory results as given in ChEMBL document CHEMBL4251626, “4β-amidotriazole linked podophyllotoxin congeners: DNA topoisomerase-IIα inhibition and potential anticancer agents for prostate cancer” (Eur J Med Chem, 2018).
Activity calls are given as the source filed them. The rule behind the calls is not given here.

What was measured:
[1] = system: HepG2; test: Antiproliferative activity against human HepG2 cells after 48 hrs by MTT assay; assay type: functional, cell-based; conditions: HepG2, 48 h
Method in brief: (§1)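 Cells in DMEM/10% FBS pre-incubated 24 h at 37 °C, then compound-treated 48 h (10 mM DMSO stock diluted in medium). MTT (10 µL of 5 mg/mL) added for 4 h; formazan dissolved in DMSO, absorbance read at 570 nm. IC50 = 50% inhibitory concentration, mean of three individual experiments.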

[2] = system: A549; test: Antiproliferative activity against human A549 cells after 48 hrs by MTT assay; assay type: functional, cell-based; conditions: A549, 48 h; method in brief: as §1
[3] = system: HeLa; test: Antiproliferative activity against human HeLa cells after 48 hrs by MTT assay; assay type: functional, cell-based; method in brief: as §1
[4] = system: DU-145; test: Cell cycle arrest in human DU145 cells assessed as accumulation at G2/M phase at 1 uM after 24 hrs by propidium iodide staining based flow cytometry relative to control; assay type: functional
Method in brief: (§2)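 DU-145 cells (2x10^5/well) serum-starved 24 h to synchronize, then treated in complete medium for 24 h. Harvested and fixed in 70% ethanol at -20 °C for 30 min. RNase A (0.1 mg/mL, 37 °C, 30 min), then propidium iodide (50 µg/mL, 30 min on ice, dark). DNA content measured by flow cytometry.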

[5] = target: DNA topoisomerase 2-alpha (Homo sapiens) (UniProt P11388); test: Poison activity at recombinant human topoisomerase-2 alpha assessed as linear DNA formation using pHOT1 kDNA as substrate at 100 uM after 10 mins by agarose gel electrophoresis method
Sequence of DNA topoisomerase 2-alpha (Homo sapiens) (P11388 whole entry): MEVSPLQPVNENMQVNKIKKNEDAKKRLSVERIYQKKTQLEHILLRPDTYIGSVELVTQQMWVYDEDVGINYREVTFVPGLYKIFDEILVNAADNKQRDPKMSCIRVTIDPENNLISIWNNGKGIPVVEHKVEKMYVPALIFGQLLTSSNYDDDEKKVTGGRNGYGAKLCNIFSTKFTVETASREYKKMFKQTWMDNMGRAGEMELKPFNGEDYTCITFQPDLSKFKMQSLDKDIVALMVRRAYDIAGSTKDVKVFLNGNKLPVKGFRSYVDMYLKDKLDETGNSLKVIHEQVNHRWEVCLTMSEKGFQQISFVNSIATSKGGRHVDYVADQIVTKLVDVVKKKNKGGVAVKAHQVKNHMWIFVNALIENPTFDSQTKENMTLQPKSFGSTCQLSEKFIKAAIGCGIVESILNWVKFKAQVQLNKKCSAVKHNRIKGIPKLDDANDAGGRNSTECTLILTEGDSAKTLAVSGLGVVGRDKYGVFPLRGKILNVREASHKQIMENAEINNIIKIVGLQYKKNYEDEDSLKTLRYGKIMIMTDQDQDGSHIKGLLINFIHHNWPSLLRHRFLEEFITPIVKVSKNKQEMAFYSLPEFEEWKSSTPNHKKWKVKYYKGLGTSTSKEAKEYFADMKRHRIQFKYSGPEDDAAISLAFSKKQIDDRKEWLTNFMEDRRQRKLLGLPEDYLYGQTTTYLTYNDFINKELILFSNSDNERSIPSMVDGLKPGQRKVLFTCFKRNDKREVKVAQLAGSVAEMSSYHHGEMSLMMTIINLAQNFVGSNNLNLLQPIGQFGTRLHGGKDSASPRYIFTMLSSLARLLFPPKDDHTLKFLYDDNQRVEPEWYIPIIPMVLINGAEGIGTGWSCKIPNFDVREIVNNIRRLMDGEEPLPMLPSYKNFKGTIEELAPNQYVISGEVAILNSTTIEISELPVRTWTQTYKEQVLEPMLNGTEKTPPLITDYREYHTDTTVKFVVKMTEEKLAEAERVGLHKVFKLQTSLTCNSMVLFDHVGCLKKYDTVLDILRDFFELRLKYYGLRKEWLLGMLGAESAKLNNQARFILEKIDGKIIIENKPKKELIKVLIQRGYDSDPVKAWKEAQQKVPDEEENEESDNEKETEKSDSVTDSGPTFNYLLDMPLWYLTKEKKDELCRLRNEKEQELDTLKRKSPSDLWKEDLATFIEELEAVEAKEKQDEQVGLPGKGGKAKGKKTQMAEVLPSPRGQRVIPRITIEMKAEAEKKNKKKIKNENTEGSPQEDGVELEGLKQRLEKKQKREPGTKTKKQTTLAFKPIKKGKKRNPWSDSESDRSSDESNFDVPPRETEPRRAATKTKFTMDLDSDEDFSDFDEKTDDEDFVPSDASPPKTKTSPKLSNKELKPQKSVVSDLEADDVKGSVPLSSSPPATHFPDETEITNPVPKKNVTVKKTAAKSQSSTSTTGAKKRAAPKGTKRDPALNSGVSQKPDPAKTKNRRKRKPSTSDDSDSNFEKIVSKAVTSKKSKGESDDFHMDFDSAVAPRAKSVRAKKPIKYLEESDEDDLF
Method in brief: (§3)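 Five units human recombinant topo II, 10 min at 37 °C. Stopped with loading-dye stop buffer; products resolved on 1% agarose gel in TAE (catenated, decatenated, linear DNA).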

[6] = system: HT-29; test: Antiproliferative activity against human HT-29 cells after 48 hrs by MTT assay; assay type: functional, cell-based; conditions: HT-29, 48 h; method in brief: as §1
[7] = system: DU-145; test: Induction of apoptosis in human DU145 cells assessed as late apoptotic cells at 1 uM after 24 hrs by Annexin V-FITC/propidium iodide staining based flow cytometry (reference value: 1.49%); assay type: functional
[8] = system: DU-145; test: Induction of apoptosis in human DU145 cells assessed as early apoptotic cells at 1 uM after 24 hrs by Annexin V-FITC/propidium iodide staining based flow cytometry (reference value: 0.56%); assay type: functional
[9] = system: DU-145; test: Induction of apoptosis in human DU145 cells assessed as live cells at 1 uM after 24 hrs by Annexin V-FITC/propidium iodide staining based flow cytometry (reference value: 96.3%); assay type: functional
[10] = system: DU-145; test: Induction of ROS production in human DU145 cells at 0.5 to 1 uM after 24 hrs by DCFDA staining based fluorescence microscopic method; assay type: functional, cell-based
Method in brief: (§4)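 DU-145 cells (2x10^5/well) plated overnight, then treated 24 h at indicated concentrations. Medium replaced with DCFDA (10 µM) for 30 min at room temperature in the dark. After PBS washes, fluorescence was imaged by microscopy and reported as mean fluorescence intensity.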

[11] = system: DU-145; test: Induction of apoptosis in human DU145 cells assessed as necrotic cells at 1 uM after 24 hrs by Annexin V-FITC/propidium iodide staining based flow cytometry (reference value: 1.65%); assay type: functional
[12] = system: DU-145; test: Induction of apoptosis in human DU145 cells assessed as cell shrinkage at 0.5 to 1 uM after 24 hrs by phase contrast microscopic method; assay type: functional, cell-based
Method in brief: (§5)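 DU-145 cells (2x10^5/well) plated overnight; medium replaced with fresh medium containing compound at indicated concentrations for 24 h. Cell morphology examined and photographed by phase-contrast microscopy.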

[13] = system: DU-145; test: Antimigratory activity against human DU145 cells at 0.5 to 1 uM after 24 to 48 hrs by phase contrast microscopic based scratch assay; assay type: functional, cell-based
Method in brief: (§6)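 DU-145 cells seeded at 2x10^5/well and grown to confluence; wound made with a sterile 200 µL tip, debris washed off with PBS. Fresh medium with compound at the indicated concentrations added. Migration followed by phase-contrast microscopy with images at 0, 24 and 48 h.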

[14] = system: DU-145; test: Induction of apoptosis in human DU145 cells assessed as live cells at 0.5 uM after 24 hrs by Annexin V-FITC/propidium iodide staining based flow cytometry (reference value: 96.3%); assay type: functional
[15] = system: DU-145; test: Cell cycle arrest in human DU145 cells assessed as accumulation at G2/M phase at 0.5 uM after 24 hrs by propidium iodide staining based flow cytometry relative to control; assay type: functional; method in brief: as §2
[16] = system: DU-145; test: Induction of apoptosis in human DU145 cells assessed as nuclear fragmentation at 0.5 to 1 uM after 24 hrs by Hoechst staining based fluorescence microscopic method; assay type: functional, cell-based
Method in brief: (§7)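 DU-145 cells (1x10^5/well) incubated overnight, then treated 24 h. After three PBS washes, stained with Hoechst (1 µg/ml) for 20 min at 37 °C and washed. Imaged by fluorescence microscopy; random fields counted for chromatin condensation and nuclear fragmentation.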

[17] = system: DU-145; test: Induction of apoptosis in human DU145 cells assessed as cell detachment from substratum at 0.5 to 1 uM after 24 hrs by phase contrast microscopic method; assay type: functional, cell-based; method in brief: as §5
[18] = system: DU-145; test: Antiproliferative activity against human DU145 cells after 48 hrs by MTT assay; assay type: functional, cell-based; conditions: DU-145, 48 h; method in brief: as §1
[19] = system: DU-145; test: Induction of apoptosis in human DU145 cells assessed as necrotic cells at 0.5 uM after 24 hrs by Annexin V-FITC/propidium iodide staining based flow cytometry (reference value: 1.65%); assay type: functional
[20] = system: NIH3T3; test: Antiproliferative activity against mouse NIH/3T3 cells after 48 hrs by MTT assay; assay type: cell-based; conditions: NIH3T3, 48 h; method in brief: as §1
[21] = system: MCF7; test: Antiproliferative activity against human MCF7 cells after 48 hrs by MTT assay; assay type: functional, cell-based; conditions: MCF7, 48 h; method in brief: as §1
[22] = system: DU-145; test: Induction of apoptosis in human DU145 cells assessed as early apoptotic cells at 0.5 uM after 24 hrs by Annexin V-FITC/propidium iodide staining based flow cytometry (reference value: 0.56%); assay type: functional
[23] = system: DU-145; test: Induction of mitochondrial membrane potential loss in human DU145 cells […] at 0.5 to 1 uM after 24 hrs by JC1 staining based flow cytometry; assay type: functional, cell-based
Method in brief: (§8)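 Cells (2x10^5/well) treated 24 h, trypsinized and pelleted (400 g, 5 min). Incubated with freshly made JC-1 working solution for 15 min at 37 °C, washed twice in assay buffer. Analysed by flow cytometry as percentage of J-aggregate versus J-monomer cells.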

[24] = system: DU-145; test: Induction of apoptosis in human DU145 cells assessed as late apoptotic cells at 0.5 uM after 24 hrs by Annexin V-FITC/propidium iodide staining based flow cytometry (reference value: 1.49%); assay type: functional
[25] = system: DU-145; test: Induction of apoptosis in human DU145 cells assessed as nuclear condensation at 0.5 to 1 uM after 24 hrs by Hoechst staining based fluorescence microscopic method; assay type: functional, cell-based; method in brief: as §7
[26] = system: DU-145; test: Induction of ROS production in human DU145 cells after 24 hrs by DCFDA staining based fluorescence microscopic method; assay type: functional, cell-based; method in brief: as §4
[27] = system: DU-145; test: Induction of apoptosis in human DU145 cells after 24 hrs by Annexin V-FITC/propidium iodide staining based flow cytometry; assay type: functional, cell-based
[28] = target: DNA topoisomerase 2-alpha (Homo sapiens) (UniProt P11388); test: Inhibition of recombinant human topoisomerase-2 alpha assessed as reduction in decatenation of pHOT1 kDNA at 100 uM after 10 mins by agarose gel electrophoresis method; method in brief: as §3
[29] = system: DU-145; test: Induction of apoptosis in human DU145 cells assessed as early apoptotic cells at 2 uM after 24 hrs by Annexin V-FITC/propidium iodide staining based flow cytometry (reference value: 0.56%); assay type: functional
[30] = system: DU-145; test: Induction of ROS production in human DU145 cells at 2 uM after 24 hrs by DCFDA staining based fluorescence microscopic method; assay type: functional, cell-based; method in brief: as §4
[31] = system: DU-145; test: Induction of apoptosis in human DU145 cells assessed as live cells at 2 uM after 24 hrs by Annexin V-FITC/propidium iodide staining based flow cytometry (reference value: 96.3%); assay type: functional
[32] = system: DU-145; test: Induction of apoptosis in human DU145 cells assessed as nuclear fragmentation at 2 uM after 24 hrs by Hoechst staining based fluorescence microscopic method; assay type: functional, cell-based; method in brief: as §7
[33] = system: DU-145; test: Induction of apoptosis in human DU145 cells assessed as morphological changes at 2 uM after 24 hrs by phase contrast microscopic method; assay type: functional, cell-based; method in brief: as §5
[34] = system: DU-145; test: Induction of apoptosis in human DU145 cells assessed as late apoptotic cells at 2 uM after 24 hrs by Annexin V-FITC/propidium iodide staining based flow cytometry (reference value: 1.49%); assay type: functional
[35] = system: DU-145; test: Induction of apoptosis in human DU145 cells assessed as nuclear condensation at 2 uM after 24 hrs by Hoechst staining based fluorescence microscopic method; assay type: functional, cell-based; method in brief: as §7
[36] = system: DU-145; test: Induction of apoptosis in human DU145 cells assessed as necrotic cells at 2 uM after 24 hrs by Annexin V-FITC/propidium iodide staining based flow cytometry (reference value: 1.65%); assay type: functional
[37] = system: DU-145; test: Cell cycle arrest in human DU145 cells assessed as accumulation at G2/M phase at 2 uM after 24 hrs by propidium iodide staining based flow cytometry relative to control; assay type: functional; method in brief: as §2
[38] = system: DU-145; test: Antimigratory activity against human DU145 cells at 2 uM after 24 to 48 hrs by phase contrast microscopic based scratch assay; assay type: functional, cell-based; method in brief: as §6
[39] = system: DU-145; test: Induction of mitochondrial membrane potential loss in human DU145 cells […] at 2 uM after 24 hrs by JC1 staining based flow cytometry; assay type: functional, cell-based; method in brief: as §8

Compound | IC50 [1] [nM] | IC50 [2] [nM] | IC50 [3] [nM] | Activity [4] [%] | Activity [5] | IC50 [6] [nM] | Activity [7] [%] | Activity [8] [%] | Activity [9] [%] | Activity [11] [%] | Activity [12] | Activity [13] | Activity [14] [%] | Activity [15] [%] | Activity [16] | Activity [17] | IC50 [18] [nM] | Activity [19] [%] | IC50 [20] [nM] | IC50 [21] [nM] | other results
COc1cc([C@@H]2c3cc4c(cc3C(NC(=O)c3cn(-c5ccc(Cl)cc5)nn3)[C@H]3COC(=O)[C@H]23)OCO4)cc(OC)c1OC (single isomer, unassigned) | 780 | 1200 | 780 | 35.61 | Active | 4110 | 1.8 | 4.35 | 93.69 | 0.16 | Active | inactive | 93.72 | 31.94 | Active | Active | 700 | 0.41 | 89000 | 970 | Activity [10]: Active; Activity [22]: 3.94%; Activity [23]: inactive; Activity [24]: 1.93%; Activity [25]: Active
COc1cc([C@@H]2c3cc4c(cc3C(NC(=O)c3cn(-c5ccc(C(F)(F)F)cc5)nn3)[C@H]3COC(=O)[C@H]23)OCO4)cc(OC)c1OC (single isomer, unassigned) | 1210 | 1960 | 1210 | 56.16 | – | 4400 | 2.46 | 17.65 | 79.84 | 0.05 | Active | Active | 89.65 | 52.42 | Active | Active | 890 | 0.74 | 83800 | 1350 | Activity [26]: Dose-dependent effect; Activity [27]: Dose-dependent effect; inhibition [28]: Active; Activity [22]: 7.01%; Activity [23]: Active; Activity [24]: 2.6%; Activity [25]: Active
COc1cc([C@@H]2c3cc4c(cc3[C@@H](O[C@@H]3O[C@@H]5CO[C@@H](C)O[C@H]5[C@H](O)[C@H]3O)[C@H]3COC(=O)[C@H]23)OCO4)cc(OC)c1O [ETOPOSIDE] | 2840 | 1970 | 2710 | – | Active | 1870 | – | – | – | – | – | – | – | – | – | – | 2350 | – | – | 1620 | Activity [29]: 4.52%; Activity [30]: Active; Activity [31]: 91.09%; Activity [32]: Active; Activity [33]: Active; Activity [34]: 3.86%; Activity [35]: Active; Activity [36]: 0.53%; Activity [37]: 71.53%; Activity [38]: Active; Activity [39]: Active
COc1ccc(-n2cc(C(=O)NC3c4cc5c(cc4[C@@H](c4cc(OC)c(OC)c(OC)c4)[C@H]4C(=O)OC[C@H]34)OCO5)nn2)cc1 (single isomer, unassigned) | 2790 | 1610 | 6490 | 64.3 | Active | 11400 | 3.12 | 7 | 88.89 | 0.99 | Active | Active | 91.01 | 56.71 | Active | Active | 990 | 0.4 | 62900 | 1110 | Activity [26]: Dose-dependent effect; Activity [27]: Dose-dependent effect; Activity [22]: 6.76%; Activity [23]: Active; Activity [24]: 1.83%; Activity [25]: Active
